Data taken from ChEMBL document CHEMBL1121430, “Bicyclic and tricyclic ergoline partial structures. Rigid 3-(2-aminoethyl)pyrroles and 3- and 4-(2-aminoethyl)pyrazoles as dopamine agonists” (1980).

How the values were obtained:
Type in all cases: functional
[1] = tested on: Rattus norvegicus; assay: (§1) Tested for average turns of rat / 1st 15 min at intraperitoneal dosage of 0.1 mg/kg
In short: (§2)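 Rats with unilateral 6-hydroxydopamine nigrostriatal lesions dosed intraperitoneally; contralateral rotation scored as percentage of rats turning and average turns counted over first 15 min after turning began; 6-10 rats per group.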

[2] = tested on: Rattus norvegicus; assay: Tested for average turns of rat / 1st 15 min at intraperitoneal dosage of 1.0 mg/kg; in short: as §2
[3] = tested on: Rattus norvegicus; assay: (§3) Tested for lowering of serum prolactin level in reserpinized rat after i.p. administration at dosage of 0.05 mg/kg; settings: route intraperitoneal
[4] = tested on: Rattus norvegicus; assay: (§4) Percentage of lesioned rats exhibiting contralateral turning after intraperitoneal dosage of 0.1 mg/kg; in short: as §2
[5] = tested on: Rattus norvegicus; assay: Percentage of lesioned rats exhibiting contralateral turning after intraperitoneal dosage of 1.0 mg/kg
In short: (§5)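 Rats with unilateral 6-hydroxydopamine nigrostriatal lesions dosed i.p.; contralateral rotation scored as % of rats turning and average turns during first 15 min after turning began; 6-10 rats per group. Method of Ungerstedt and Arbuthnot.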

[6] = tested on: Rattus norvegicus; assay: (§6) Control Serum prolactin level in reserpinized rat after i.p. administration at dosage of 0.05 mg/kg; settings: route intraperitoneal
[7] = species on record: Rattus norvegicus; assay: animal or person; settings: ip, route intraperitoneal
[8] = tested on: Rattus norvegicus; assay: (§7) Dopaminergic activity causing prolactin inhibition in reserpinized rat after i.p. administration at dosage of 5.0 mg/kg; settings: ip, route intraperitoneal
[9] = tested on: Rattus norvegicus; assay: Average turns of rat / 1st 15 min at intraperitoneal dosage of 1.0 mg/kg
[10] = tested on: Rattus norvegicus; assay: Tested for average turns of rat / 1st 15 min at intraperitoneal dosage of 0.02 mg/kg; in short: as §2
[11] = tested on: Rattus norvegicus; assay: Tested for average turns of rat / 1st 15 min at intraperitoneal dosage of 0.05 mg/kg; in short: as §2
[12] = tested on: Rattus norvegicus; assay: tested for average turns of rat / 1st 15 min at intraperitoneal dosage of 0.1 mg/kg; in short: as §2
[13] = tested on: Rattus norvegicus; assay: Tested for lowering of serum prolactin level in reserpinized rat after i.p. administration at dosage of 0.0005 mg/kg; settings: route intraperitoneal
In short: (§8)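 Serum prolactin measured in reserpinized male rats given drug intraperitoneally; control group serum level alongside treated level; percent inhibition derived from control versus treated means; mean ± standard error for 10 rats per group; significance level (p) reported versus control.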

[14] = tested on: Rattus norvegicus; assay: Tested for lowering of serum prolactin level in reserpinized rat after i.p. administration at dosage of 0.005 mg/kg; settings: route intraperitoneal; in short: as §8
[15] = tested on: Rattus norvegicus; assay: Percentage of lesioned rats exhibiting contralateral turning after ip dosage of 0.02 mg/kg; settings: route intraperitoneal; in short: as §2
[16] = tested on: Rattus norvegicus; assay: Percentage of lesioned rats exhibiting contralateral turning after ip dosage of 0.05 mg/kg; settings: route intraperitoneal; in short: as §2
[17] = tested on: Rattus norvegicus; assay: Percentage of lesioned rats exhibiting contralateral turning after ip dosage of 0.1 mg/kg; settings: route intraperitoneal; in short: as §2
[18] = tested on: Rattus norvegicus; assay: Percentage of lesioned rats exhibiting contralateral turning after ip dosage of 1.0 mg/kg; settings: route intraperitoneal; in short: as §2
[19] = tested on: Rattus norvegicus; assay: Control Serum prolactin level in reserpinized rat after i.p. administration at dosage of 0.0005 mg/kg; settings: route intraperitoneal; in short: as §8
[20] = tested on: Rattus norvegicus; assay: Control Serum prolactin level in reserpinized rat after i.p. administration at dosage of 0.005 mg/kg; settings: route intraperitoneal; in short: as §8
[21] = tested on: Rattus norvegicus; assay: Dopaminergic activity causing prolactin inhibition in reserpinized rat after i.p. administration at dosage of 0.0005 mg/kg; settings: ip, route intraperitoneal; in short: as §8
[22] = tested on: Rattus norvegicus; assay: (§9) Dopaminergic activity causing prolactin inhibition in reserpinized rat after i.p. administration at dosage of 0.005 mg/kg; settings: ip, route intraperitoneal; in short: as §8
[23] = tested on: Rattus norvegicus; assay: as §3; settings: route intraperitoneal; in short: as §8; remark: listed apart in the source
[24] = tested on: Rattus norvegicus; assay: Percentage of lesioned rats exhibiting contralateral turning after intraperitoneal dosage of 0.05 mg/kg; in short: as §2
[25] = tested on: Rattus norvegicus; assay: as §1; in short: as §5; remark: listed apart in the source
[26] = tested on: Rattus norvegicus; assay: as §4; in short: as §5; remark: listed apart in the source
[27] = tested on: Rattus norvegicus; assay: Tested for lowering of serum prolactin level in reserpinized rat after i.p. administration at dosage of 0.5 mg/kg; settings: route intraperitoneal
[28] = tested on: Rattus norvegicus; assay: (§10) Control Serum prolactin level in reserpinized rat after i.p. administration at dosage of 0.5 mg/kg; settings: route intraperitoneal
[29] = tested on: Rattus norvegicus; assay: Dopaminergic activity causing prolactin inhibition in reserpinized rat after i.p. administration at dosage of 0.5 mg/kg; settings: ip, route intraperitoneal
[30] = tested on: Rattus norvegicus; assay: as §10; settings: route intraperitoneal; remark: listed apart in the source
In short: (§11)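 Reserpinized male rats, intraperitoneal dosing; serum prolactin of vehicle control group reported in ng/mL as mean ± standard error, 10 rats per group, for comparison with treated group.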

[31] = tested on: Rattus norvegicus; assay: Control Serum prolactin level in reserpinized rat after i.p. administration at dosage of 5 mg/kg; settings: route intraperitoneal; in short: as §11
[32] = tested on: Rattus norvegicus; assay: as §7; settings: ip, route intraperitoneal; in short: as §8; remark: listed apart in the source
[33] = tested on: Rattus norvegicus; assay: (§12) Dopaminergic activity causing prolactin inhibition in reserpinized rat after i.p. administration at dosage of 0.05 mg/kg; settings: ip, route intraperitoneal
In short: (§13)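 Male rats pretreated with reserpine; drug given i.p. and serum prolactin measured (ng/mL) in controls and treated groups; % inhibition relative to control; mean ± SE for 10 rats per group; significance level p reported. Method of Clemens et al.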

[34] = tested on: Rattus norvegicus; assay: as §6; settings: route intraperitoneal; in short: as §13; remark: listed apart in the source
[35] = tested on: Rattus norvegicus; assay: as §9; settings: ip, route intraperitoneal; in short: as §13; remark: listed apart in the source
[36] = tested on: Rattus norvegicus; assay: as §12; settings: ip, route intraperitoneal; in short: as §8; remark: listed apart in the source

Structure (SMILES) | Average turns [1] | Exhibiting turning [5] | Inhibition [6] | inhibition in vivo at 0.05 mg/kg [7] | inhibition in vivo at 5 mg/kg [8] | Average turns [9] | Exhibiting turning [18] | inhibition in vivo at 0.5 mg/kg [29] | further results
CN(C)C1Cc2cccc3[nH]cc(c23)C1.O=C(O)C(=O)O (stereo not drawn) | 0 | 75% | 36.4 ng/mL | 45% | 91% | – | – | – | Average turns [2]: 69; Inhibition [3]: 19.9 ng/mL; Exhibiting turning [4]: 0%
CCN(CC)C1CCc2c[nH]cc2C1.O=C(O)/C=C\C(=O)O (stereo not drawn) | – | 0% | – | – | 23% | 0 | – | – | –
CCCN1CC(CSC)C[C@@H]2c3cccc4[nH]cc(c34)CC21.COS(=O)(=O)O (stereo partly drawn) | – | – | – | 95% | – | 93 | 100% | – | Average turns [10]: 0; Average turns [11]: 60; Average turns [12]: 81; Inhibition [13]: 15.5 ng/mL; Inhibition [14]: 3.5 ng/mL; Exhibiting turning [15]: 0%; Exhibiting turning [16]: 100%; Exhibiting turning [17]: 83%; Inhibition [19]: 37.7 ng/mL; Inhibition [20]: 37.7 ng/mL; inhibition in vivo at 0.0005 mg/kg [21]: 59%; inhibition in vivo at 0.005 mg/kg [22]: 91%
CCCN1CCC[C@@H]2Cc3c[nH]cc3CC21.O=C(O)/C=C\C(=O)O (stereo partly drawn) | 64 | 100% | 49.5 ng/mL | 36% | 95% | 169 | – | – | Average turns [11]: 49; Inhibition [14]: 37.6 ng/mL; Exhibiting turning [4]: 50%; Inhibition [20]: 49.5 ng/mL; inhibition in vivo at 0.005 mg/kg [22]: 24%; Treatment [23]: 31.6 ng/mL; Exhibiting turning [24]: 33%
NC1CCc2c[nH]cc2C1 (stereo not drawn) | – | 0% | – | – | 24% | 0 | – | – | –
CCCN(CCC)C1CCc2c[nH]cc2C1.O=C(O)/C=C\C(=O)O (stereo not drawn) | – | 40% | 59.8 ng/mL | 20% | 93% | 52 | – | 40% | Average turns [25]: 0; Exhibiting turning [26]: 0%; Inhibition [3]: 47.6 ng/mL; Serum level [27]: 36.1 ng/mL; Concentration [28]: 59.8 ng/mL
CN1CCC[C@@H]2Cc3c[nH]cc3CC21.O=C(O)/C=C\C(=O)O (stereo partly drawn) | – | 33% | – | – | 90% | 19 | – | 18% | Serum level [27]: 30.9 ng/mL; Concentration [28]: 37.7 ng/mL
CCCN(CCC)C1Cc2cccc3[nH]cc(c23)C1.O=C(O)C(=O)O (stereo not drawn) | – | 60% | 46.1 ng/mL | 0% | 95% | – | – | 59% | Average turns [25]: 73; Average turns [2]: 113; Control level [30]: 46.1 ng/mL; Exhibiting turning [26]: 40%; Inhibition [3]: 46.2 ng/mL; Serum level [27]: 18.9 ng/mL
O=C(O)/C=C\C(=O)O.c1[nH]cc2c1CC1NCCC[C@@H]1C2 (stereo partly drawn) | – | – | – | – | – | 0 | 0% | – | Inhibition [31]: 43.4 ng/mL; inhibition in vivo at 5 mg/kg [32]: 26%
CCCN(CCC)C1CCc2c[nH]nc2C1 (stereo not drawn) | – | 100% | – | 31% | – | 114 | – | – | Average turns [25]: 0; Exhibiting turning [26]: 0%
CCCN1CC(CO)C[C@@H]2Cc3c[nH]cc3CC21 (stereo partly drawn) | 8 | 100% | – | 17% | – | 109 | – | – | Exhibiting turning [4]: 67%
CCCN1CCC[C@@H]2Cc3n[nH]cc3CC21.Cl.Cl (stereo partly drawn) | 67 | – | – | 61% | 91% | 85 | 100% | 76% | Average turns [11]: 6; Exhibiting turning [16]: 67%; Exhibiting turning [17]: 75%
CCCN(CCC)C1CCc2n[nH]cc2C1.Cl.Cl (stereo not drawn) | 0 | – | – | – | 94% | 90 | 60% | 66% | Serum level [27]: 10.6 ng/mL; Exhibiting turning [17]: 0%; Concentration [28]: 31.2 ng/mL; inhibition in vivo at 0.05 mg/kg [33]: 1%; Control [34]: 31.2 ng/mL; Treatment [23]: 30.8 ng/mL
Cl.Cl.NC1CCc2n[nH]cc2C1 (stereo not drawn) | – | 0% | – | – | 14% | 0 | – | – | –
CN(C)C1CCc2n[nH]cc2C1.Cl.Cl (stereo not drawn) | – | 0% | 59.8 ng/mL | 32% | 69% | 0 | – | – | Inhibition [3]: 41 ng/mL
CCCN1CC(CSC)C[C@@H]2Cc3n[nH]cc3CC21.Cl.Cl (stereo partly drawn) | 65 | – | – | 89% | – | 81 | 100% | – | Average turns [11]: 80; Inhibition [13]: 31.5 ng/mL; Inhibition [14]: 19.3 ng/mL; Exhibiting turning [16]: 67%; Exhibiting turning [17]: 50%; Inhibition [19]: 44.9 ng/mL; Inhibition [20]: 44.9 ng/mL; inhibition in vivo at 0.0005 mg/kg [21]: 30%; inhibition in vivo at 0.005 mg/kg [35]: 57%
CN1CCC[C@@H]2Cc3n[nH]cc3CC21.Cl.Cl (stereo partly drawn) | – | – | 31.7 ng/mL | 2% | 84% | 0 | 0% | 42% | Inhibition [3]: 31.1 ng/mL; Serum level [27]: 18.5 ng/mL; Concentration [28]: 31.7 ng/mL
C=CCN1CCC[C@@H]2Cc3n[nH]cc3CC21.Cl.Cl (stereo partly drawn) | 0 | – | – | – | – | 165 | 100% | – | Exhibiting turning [17]: 0%; inhibition in vivo at 0.05 mg/kg [36]: 31%
Cl.Cl.c1[nH]nc2c1CC1NCCC[C@@H]1C2 (stereo partly drawn) | – | – | – | – | 20% | 0 | 0% | – | –
